Columns and labels:
SK-MEL-28 = experiment: Cytotoxicity against human SK-MEL-28 cells after 48 hrs by SRB assay; assay type: functional, cell-based; conditions: Homo sapiens, SK-MEL-28, 48 h; for CC50: read-out: LC50 (the source's name)
Method in brief: (§1)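 Cells grown in RPMI 1640 with 10% FBS and penicillin/streptomycin at 37 °C and 5% CO₂, trypsinized, then seeded at 5 × 10³/well. After 18 h drug-free attachment, samples in DMSO/EtOH/PBS (0.5:0.5:99) were added for 48 h continuous exposure. Cells were fixed with cold TCA (1 h, 4 °C) and stained with SRB (10 min). Tris-solubilized stain read at 490 nm. Triplicate wells, mean ± SD; GI₅₀ derived.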

PANC-1 = experiment: Cytotoxicity against human PANC1 cells after 48 hrs by SRB assay; assay type: functional; conditions: PANC-1, 48 h; for CC50: read-out: LC50 (the source's name); method in brief: as §1
LoVo [1] = experiment: Cytotoxicity against human doxorubicin resistant LoVo cells after 48 hrs by SRB assay; assay type: functional; conditions: for CC50: read-out: LC50 (the source's name); method in brief: as §1
LNCaP = experiment: Cytotoxicity against human LNcaP cells after 48 hrs by SRB assay; assay type: functional; conditions: for CC50: read-out: LC50 (the source's name); method in brief: as §1
A549 = experiment: Cytotoxicity against human A549 cells after 48 hrs by SRB assay; assay type: functional, cell-based; conditions: Homo sapiens, A549, 48 h; for GI50: read-out: GI50; method in brief: as §1
[2] = Cytotoxicity against human IGROV-ET cells after 48 hrs by SRB assay; assay type: functional; conditions: for CC50: read-out: LC50 (the source's name); method in brief: as §1
LoVo [3] = experiment: Cytotoxicity against human LoVo cells after 48 hrs by SRB assay; assay type: functional; conditions: for CC50: read-out: LC50 (the source's name)
HT-29 = experiment: Cytotoxicity against human HT29 cells after 48 hrs by SRB assay; assay type: functional, cell-based; conditions: Homo sapiens, HT-29, 48 h; for CC50: read-out: LC50 (the source's name); method in brief: as §1
K562 = experiment: Cytotoxicity against human K562 cells after 48 hrs by SRB assay; assay type: functional; conditions: K562, 48 h; for CC50: read-out: LC50 (the source's name); method in brief: as §1
[4] = Cytotoxicity against human IGROV cells after 48 hrs by SRB assay; assay type: functional; conditions: for CC50: read-out: LC50 (the source's name); for GI50: read-out: GI50; method in brief: as §1
DU-145 = experiment: Cytotoxicity against human DU145 cells after 48 hrs by SRB assay; assay type: functional, cell-based; conditions: Homo sapiens, DU-145, 48 h; for CC50: read-out: LC50 (the source's name); for GI50: read-out: GI50; method in brief: as §1
HeLa = experiment: Cytotoxicity against human HeLa cells after 48 hrs by SRB assay; assay type: functional; conditions: read-out: LC50 (the source's name); method in brief: as §1
[5] = Cytotoxicity against human HeLa-APL cells after 48 hrs by SRB assay; assay type: functional; method in brief: as §1
SK-BR-3 = experiment: Cytotoxicity against human SKBR3 cells after 48 hrs by SRB assay; assay type: functional; conditions: SK-BR-3, 48 h; method in brief: as §1

| Structure (SMILES) | CC50 (SK-MEL-28) | GI50 (PANC-1) | TGI (PANC-1) | CC50 (PANC-1) | CC50 (LoVo [1]) | GI50 (LNCaP) | TGI (LNCaP) | CC50 (LNCaP) | LC50 (A549) | CC50 [2] | CC50 (LoVo [3]) | CC50 (HT-29) | GI50 (K562) | TGI (K562) | CC50 (K562) | CC50 [4] | CC50 (DU-145) | TGI (A549) | GI50 (A549) | GI50 (LoVo [3]) | other results |
| --- | --- | --- | --- | --- | --- | --- | --- | --- | --- | --- | --- | --- | --- | --- | --- | --- | --- | --- | --- | --- | --- |
| C/C=C1\NC(=O)[C@H](Cc2ccccc2)NC(=O)[C@@H](C(C)C)NC(=O)[C@@H]([C@H](C)CC)NC(=O)[C@H](NC(=O)[C@H](NC(=O)[C@H](CCCN)NC(=O)[C@H]2CCCN2C(=O)[C@H](NC(=O)CCCCCCCCCCCCC)C(C)C)[C@H](C)CC)[C@H](C)OC(=O)[C@H](C(C)C)NC1=O | 1.87 µM | 2.45 µM | 2.4 µM | 2.16 µM | 5.37 µM | 7.21 µM | 8.1 µM | 8.02 µM | 2.65 µM | 5.19 µM | 3.98 µM | 6.89 µM | 3 µM | 3.47 µM | 3.39 µM | 5.33 µM | 17.9 µM | – | – | – | – |
| C/C=C1\NC(=O)[C@H](Cc2ccccc2)NC(=O)[C@@H](C(C)C)NC(=O)[C@@H]([C@H](C)CC)NC(=O)[C@H](NC(=O)[C@H](NC(=O)[C@H](CCCN)NC(=O)[C@H]2CCCN2C(=O)[C@H](NC(=O)[C@@H](NC(=O)[C@@H](NC(=O)[C@H](NC(=O)CCCCC(C)(F)F)C(C)C)[C@@H](C)O)C(C)C)C(C)C)[C@H](C)CC)[C@H](C)OC(=O)[C@H](C(C)C)NC1=O | 1.3 µM | 2.04 µM | 1.85 µM | 1.69 µM | 50.7 µM | 1.84 µM | 2.87 µM | 3.73 µM | 1.44 µM | 0.571 µM | 0.444 µM | 3.19 µM | 2.96 µM | 2.46 µM | 2.06 µM | 2.46 µM | 5.48 µM | 2.32 µM | 2.03 µM | 0.442 µM | GI50 [2]: 0.751 µM; GI50 ([2]; read-out: GI50): 0.987 µM; TGI (LoVo [3]): 0.397 µM; GI50 (HT-29): 1.96 µM; TGI (HT-29): 2.51 µM; TGI [4]: 1.54 µM; GI50 [4]: 1.33 µM; TGI (DU-145): 3.92 µM; GI50 (DU-145): 4.52 µM |
| C/C=C1\NC(=O)[C@H](Cc2c(F)c(F)c(F)c(F)c2F)NC(=O)[C@@H](C(C)C)NC(=O)[C@@H]([C@H](C)CC)NC(=O)[C@H](NC(=O)[C@H](NC(=O)[C@H](CCCN)NC(=O)[C@H]2CCCN2C(=O)[C@H](NC(=O)[C@@H](NC(=O)[C@@H](NC(=O)[C@H](NC(=O)CC[C@@H](C)CC)C(C)C)[C@@H](C)O)C(C)C)C(C)C)[C@H](C)CC)[C@H](C)OC(=O)[C@H](C(C)C)NC1=O | 1.12 µM | 2.11 µM | 3.42 µM | 2.81 µM | 0.374 µM | 0.504 µM | 0.681 µM | 0.778 µM | 1.27 µM | 1.15 µM | 0.386 µM | 0.256 µM | – | – | – | 1.1 µM | 1 µM | 1.53 µM | 1.85 µM | 0.469 µM | TGI (SK-MEL-28): 1.2 µM; GI50 (SK-MEL-28; read-out: GI50): 1.28 µM; CC50 (HeLa): 1.3 µM; GI50 [5]: 1.45 µM; LC50 (concentration giving 50% net cell kill) [5]: 0.983 µM; TGI [5]: 1.2 µM; GI50 (LoVo [1]): 0.496 µM; TGI (LoVo [1]): 0.432 µM; TGI (SK-BR-3): 0.492 µM; GI50 (SK-BR-3; read-out: GI50): 0.556 µM; CC50 (SK-BR-3; read-out: LC50 (the source's name)): 0.435 µM; TGI (LoVo [3]): 0.426 µM; GI50 (HT-29): 1.09 µM; TGI (HT-29): 1.74 µM; TGI [4]: 1.74 µM; GI50 [4]: 2.07 µM; TGI (DU-145): 1.17 µM; GI50 (DU-145): 1.37 µM |

Reference: ChEMBL document CHEMBL1156597, “Structure-activity relationship of kahalalide F synthetic analogues” (J Med Chem, 2008)
